Test results published in PMC8643159 (Drug Design, Development and Therapy, 2021).
Read-outs that look alike come from different tables or passages of the source.

Columns and labels:
CYP2C8 = conditions: cited from earlier work
CYP3A4 = conditions: cited from earlier work
[1] = cited from earlier work
[2] = assay type: in vivo; conditions: beagle dogs
[3] = Stability of ripretinib in beagle dog plasma under four conditions; assay type: in vitro ADME; conditions: room temperature, autosampler, freeze-thaw, frozen storage; 2.5, 100, 750 ng/mL
Summary of the method: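 Dog plasma spiked with test compound at 2.5, 100 and 750 ng/mL, six replicates per level. Stability checked at room temperature, in frozen storage, through freeze-thaw, and as processed extracts in the autosampler. Samples taken with avapritinib IS through 1 mol/L NaOH and ethyl acetate extraction, dried under nitrogen, reconstituted in mobile phase; quantified by UPLC-MS/MS (C18, 0.1% formic acid/acetonitrile gradient).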

[4] = oral administration of 150 mg of ripretinib
[5] = single dose of ripretinib 150 mg, patients
[6] = combined with itraconazole vs ripretinib alone
[7] = combined with voriconazole vs ripretinib alone

CCn1c(=O)c(-c2cc(NC(=O)Nc3ccccc3)c(F)cc2Br)cc2cnc(N)cc21 [DP-5439]
inhibition of CYP2C8 (CYP2C8): could inhibit

CCC(C)n1ncn(-c2ccc(N3CCN(c4ccc(OCC5COC(Cn6cncn6)(c6ccc(Cl)cc6Cl)O5)cc4)CC3)cc2)c1=O (centres unmarked) [Itraconazole]
inhibition of CYP3A4 (CYP3A4): strong inhibitor

CCn1c(=O)c(-c2cc(NC(=O)Nc3ccccc3)c(F)cc2Br)cc2cnc(NC)cc21 [Ripretinib]
median time to reach Cmax [1, 4]: 4 h
time to reach a steady state [1, 4]: 14 days
mean AUC0-12h [1, 5]: 3773 ng·h/mL
mean AUC0-24h [1, 5]: 6634 ng·h/mL
mean Cmax [1, 5]: 502 ng/mL
inhibition of CYP2C8 (CYP2C8): could inhibit
increase of AUC0→t of ripretinib [2, 6]: 36.35%
increase of Cmax of ripretinib [2, 6]: 38.35%
increase of AUC0→t of ripretinib [2, 7]: 25.52%
increase of Cmax of ripretinib [2, 7]: 27.44%
stability in plasma under four conditions [3]: good stability

C[C@@H](c1ncncc1F)[C@](O)(Cn1cncn1)c1ccc(F)cc1F [voriconazole]
inhibition of CYP3A4 (CYP3A4): moderate inhibitor
